Laboratory results: ChEMBL document CHEMBL1140564, “Macrocyclic ureas as potent and selective Chk1 inhibitors: an improved synthesis, kinome profiling, structure-activity relationships, and preliminary pharmacokinetics” (Bioorg Med Chem Lett, 2007)
The source made the active and inactive calls. The calls are words filed in the database; no cut-off is given here.

Legend:
HeLa = experiment: Cytotoxicity against HeLa cells by MTS assay; format: functional, cell-based; details: Homo sapiens
NCI-H1299 = experiment: Inhibition of doxorubicin-induced cell cycle arrest in H1299 cells at G2/M phase by FACS assay; format: functional, cell-based; details: Homo sapiens
Outline: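 H1299 cells treated with 500 nM doxorubicin to induce G2/M arrest, with or without inhibitor at various concentrations, up to 10 μM. Cells stained with propidium iodide and DNA content analysed by FACS. EC50 for abrogation of the Dox-induced G2/M checkpoint.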

[1] = Cell cycle arrest in H1299 cells by accumulation at G2/M phase by FACS assay; format: functional, cell-based; details: Homo sapiens, NCI-H1299
[2] = molecular target: T1, Serine/threonine-protein kinase Chk1 (Homo sapiens, UniProt O14757); experiment: Inhibition of Chk1
T1 sequence (O14757 whole entry): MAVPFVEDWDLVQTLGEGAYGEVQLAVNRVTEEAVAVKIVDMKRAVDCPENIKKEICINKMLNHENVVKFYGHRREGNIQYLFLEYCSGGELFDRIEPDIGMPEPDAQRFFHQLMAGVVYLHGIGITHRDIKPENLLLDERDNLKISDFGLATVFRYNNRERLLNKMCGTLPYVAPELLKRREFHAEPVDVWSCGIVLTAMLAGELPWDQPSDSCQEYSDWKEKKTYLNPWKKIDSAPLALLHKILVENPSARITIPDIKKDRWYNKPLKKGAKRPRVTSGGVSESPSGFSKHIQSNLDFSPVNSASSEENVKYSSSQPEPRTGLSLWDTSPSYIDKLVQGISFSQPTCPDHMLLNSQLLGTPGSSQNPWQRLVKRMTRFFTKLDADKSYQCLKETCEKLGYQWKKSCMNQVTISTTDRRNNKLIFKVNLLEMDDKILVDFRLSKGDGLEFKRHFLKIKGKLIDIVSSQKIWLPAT

[3] = AUC in mouse plasma at 10 mg/kg; format: ADME, organism-based; parameters: dose 10 mg/kg
Outline: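 CD-1 mice received a single intraperitoneal dose of 10 mg/kg. Plasma drug levels were followed over time, and exposure was expressed as AUC in µmol h/L.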

| SMILES | EC50 (HeLa) [nM] | Activity (NCI-H1299) | Activity [1] | IC50 [2] [nM] | EC50 (NCI-H1299) [nM] | EC50 [1] [nM] | AUC [3] [µM·h] |
| --- | --- | --- | --- | --- | --- | --- | --- |
| N#Cc1ncc2nc1OC/C=C\COc1cc(OCCCO)c(Cl)cc1NC(=O)N2 | > 59300 | inactive | inactive | 2 |  |  |  |
| N#Cc1ncc2nc1OCCCCOc1cc(OCCO)c(Cl)cc1NC(=O)N2 | > 59300 |  |  | 8 | 3200 | > 10000 |  |
| CNc1cc2c(cc1Cl)NC(=O)Nc1cnc(C#N)c(n1)OCCCCO2 | > 59300 |  |  | 2 | > 10000 | > 10000 |  |
| N#Cc1ncc2nc1OCCCCOc1cc(NC(=O)c3ccncc3)c(Cl)cc1NC(=O)N2 | 24300 | inactive | inactive | 4 |  |  |  |
| N#Cc1ncc2nc1OC/C=C\COc1cc(NCCO)c(Cl)cc1NC(=O)N2 | > 59300 |  |  | 2 | 1300 | > 10000 |  |
| N#Cc1ncc2nc1OC/C=C\COc1cc(O)c(Cl)cc1NC(=O)N2 | 45700 |  |  | 0.3 | 700 | > 10000 |  |
| N#Cc1ncc2nc1OC/C=C\COc1cc(NCc3cncs3)c(Cl)cc1NC(=O)N2 | 13600 |  |  | 4 | 200 | > 10000 |  |
| N#Cc1ncc2nc1OCCCCOc1cc(O)c(Cl)cc1NC(=O)N2 | > 59300 | inactive | inactive | 0.3 |  |  |  |
| N#Cc1ncc2nc1OCCCCOc1cc(NC(=O)c3ccnc(Cl)c3)c(Cl)cc1NC(=O)N2 | > 59300 | inactive | inactive | 4 |  |  |  |
| CCNc1cc2c(cc1Cl)NC(=O)Nc1cnc(C#N)c(n1)OCCCCO2 | > 59300 | inactive | inactive | 3 |  |  |  |
| N#Cc1ncc2nc1OC/C=C\COc1cc(N)c(Cl)cc1NC(=O)N2 | > 59300 |  |  | 0.3 | < 30 | > 10000 |  |
| N#Cc1ncc2nc1OC/C=C\COc1cc(N3CCOC3=O)c(Cl)cc1NC(=O)N2 | > 59300 | inactive | inactive | 10 |  |  |  |
| N#Cc1ncc2nc1OCCCCOc1ccc(Cl)cc1NC(=O)N2 | 57600 |  |  |  | 1300 | > 10000 | 3.8 |
| N#Cc1ncc2nc1OC/C=C\COc1cc(NC(=O)OCCN3CCOCC3)c(Cl)cc1NC(=O)N2 | > 59300 |  |  | 3 | > 10000 | > 10000 |  |
| CN(C)c1cc2c(cc1Cl)NC(=O)Nc1cnc(C#N)c(n1)OC/C=C\CO2 | 18700 |  |  | 2 | 1700 | > 10000 |  |
| COCCCOc1cc2c(cc1Cl)NC(=O)Nc1cnc(C#N)c(n1)OCCCCO2 | 13900 | inactive | inactive | 3 |  |  |  |
| C[C@H](N)C(=O)Nc1cc2c(cc1Cl)NC(=O)Nc1cnc(C#N)c(n1)OC/C=C\CO2 | > 59300 |  |  | 3 | 90 | > 10000 |  |
| N#Cc1ncc2nc1OCCCCOc1cc(OCCCO)c(Cl)cc1NC(=O)N2 | > 59300 |  |  | 1 | 2500 | > 10000 |  |
